Assay results from ChEMBL document CHEMBL4011638, “Semisynthetic Flavone-Derived Antimicrobials with Therapeutic Potential against Methicillin-Resistant Staphylococcus aureus (MRSA)” (J Med Chem, 2017).
In brackets after ≈: the same amount, converted by molar mass.

Tests used:
[1] = system: Staphylococcus aureus; test: Antibacterial activity against methicillin-resistant Staphylococcus aureus DM 21455 after 24 hrs by broth microdilution method; type: functional; details: DM 21455, 24 h
Summary of the method: (§1)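 Broth microdilution per CLSI in cation-adjusted Mueller−Hinton broth, in tubes. Compounds dissolved in H2O or DMF, then diluted in PBS to 1000 μg/mL stocks. Serial 2-fold dilutions were made, with final DMF 2.5%. Organisms were grown on TSA at 35 °C for 20 h and adjusted to ~5× 10^5 CFU/mL. Tubes were incubated at 35 °C for 24 h. MIC was the lowest concentration with no visible growth versus control. Biological replicates.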

[2] = system: Staphylococcus aureus; test: Antibacterial activity against methicillin-sensitive Staphylococcus aureus DM4583R after 24 hrs by broth microdilution method; type: functional; summary of the method: as §1
[3] = system: Staphylococcus aureus; test: Antibacterial activity against methicillin-sensitive Staphylococcus aureus ATCC 29213 after 24 hrs by broth microdilution method; type: functional; details: ATCC 29213, 24 h; summary of the method: as §1
[4] = system: Staphylococcus aureus; test: Antibacterial activity against methicillin-sensitive Staphylococcus aureus ATCC 6538 after 24 hrs by broth microdilution method; type: functional; details: ATCC 6538, 24 h; summary of the method: as §1
[5] = system: Staphylococcus aureus; test: Antibacterial activity against methicillin-resistant Staphylococcus aureus ATCC 43300 after 24 hrs by broth microdilution method; type: functional; details: ATCC 43300, 24 h; summary of the method: as §1
[6] = system: Staphylococcus aureus; test: Antibacterial activity against methicillin-resistant Staphylococcus aureus ATCC 700699 after 24 hrs by broth microdilution method; type: functional; details: ATCC 700699, 24 h; summary of the method: as §1
[7] = system: Staphylococcus aureus; test: Antibacterial activity against methicillin-resistant Staphylococcus aureus BAA-38 after 24 hrs by broth microdilution method; type: functional; details: BAA-38, 24 h; summary of the method: as §1
[8] = system: Staphylococcus aureus; test: Bactericidal activity against methicillin-resistant Staphylococcus aureus DM21455 assessed as log reduction in bacterial count at 4 times MIC up to 30 mins by time kill assay; type: functional
Summary of the method: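 Time-kill. Starting inoculum 10^5−10^6 CFU/mL, exposed to 0.5×, 1×, 2× and 4× MIC at 35 °C. Colonies were counted after 24 h at 35 °C and CFU/mL calculated. Biological replicates.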

[9] = Cytotoxicity in human Corneal fibroblasts assessed as LDH release at 100 uM after 24 hrs; type: cell-based; details: corneal fibroblast
Summary of the method: (§2)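 Human corneal fibroblasts are exposed to test samples for 24 h, and cytotoxicity is read as LDH leakage into the medium. Biological replicates.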

[10] = system: Staphylococcus aureus; test: Antibacterial activity against methicillin-resistant Staphylococcus aureus ATCC 700699 infected in C57BL6 mouse corneas assessed as log reduction in bacterial burden at 0.5 % dosed at 1 day post infection administered 5 times daily for 3 days; type: functional
Summary of the method: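 C57BL6 mice, 6−8 weeks old, 20−30 g, anesthetized with ketamine/xylazine; four per group. Three 1 mm scratches were made on the right cornea and 10 μL of a 6 × 10^8 CFU/mL MRSA ATCC 700699 suspension was applied. From day 1 post infection, agents in PBS (12 mM, pH 7.2) were given topically 5 times daily for 3 days; PBS alone as control. Corneas were homogenized in 0.9% NaCl with 0.25% BSA and plated on TSA for 48 h at 35 °C.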

[11] = Cytotoxicity against human Corneal fibroblasts assessed cell viability at 50 uM after 24 hrs by Cell Titer-Glo luminescent assay; type: cell-based, Corneal fibroblast; details: read-out: Activity
Summary of the method: (§3)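 ATP luminescence viability in human corneal fibroblasts, ~10000 cells per well, duplicate wells. After 24 h exposure the plate is equilibrated 0.5 h at 22 °C before Cell Titer-Glo addition and luminescence read. 1% Triton X-100 serves as positive control, medium-treated cells as negative control. Biological replicates.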

[12] = Cytotoxicity against human Corneal fibroblasts assessed cell viability at 80 uM after 24 hrs by Cell Titer-Glo luminescent assay; type: cell-based, Corneal fibroblast; details: read-out: Activity; summary of the method: as §3
[13] = Cytotoxicity in human Corneal fibroblasts assessed as LDH release at 10 uM after 24 hrs; type: cell-based; details: corneal fibroblast; summary of the method: as §2

## COC(=O)[C@H](CCCNC(=N)N)NC(=O)COc1cc(O)c2c(=O)c(OCC(=O)N[C@@H](CCCNC(=N)N)C(=O)OC)c(-c3ccc(OC)cc3)oc2c1CC=C(C)C
[1]
  MIC: 1.9 µM (≈ 1.57 µg/mL)
[2]
  MIC: 1.56 µg/mL (≈ 1.89 µM)
[3]
  MIC: 3.13 µg/mL (≈ 3.79 µM)
[4]
  MIC: 1.56 µg/mL (≈ 1.89 µM)
[5]
  MIC: 1.56 µg/mL (≈ 1.89 µM)
[6]
  MIC: 3.13 µg/mL (≈ 3.79 µM)
[7]
  MIC: 3.13 µg/mL (≈ 3.79 µM)
[8]
  Activity: 3 deltalog10CFU/ml
[9]
  Activity: 23.9%
[10]
  Activity: 2.95 deltalog10CFU/ml
[11]
  viability at 24 h, 50 µM: 97.7%
[12]
  viability at 24 h, 80 µM: 69.3%
[13]
  Activity: -1.52%
